Drawing on ChEMBL document CHEMBL3044977, “Synthesis and fungicidal activity of enantiomerically pure (R)- and (S)-silicon-containing azole fungicides” (Bioorg Med Chem, 2004), this text covers Activity and IC50 for 3 molecules.

Assay [1] relates to Pyricularia oryzae. As to the kind of experiment: Antifungal activity against Magnaporthe oryzae infected compound pre-treated rice seedlings through submerged application assessed as concentration required to prevent rice blast disease development measured per 10 acres after 7 days under greenhouse condition. It counts as functional.
For assay [2], the system named is Rhizoctonia solani. As to the kind of experiment: Antifungal activity against Rhizoctonia solani infected compound pre-treated rice seedlings through submerged application assessed as concentration required to prevent rice sheath blight disease development measured per 10 acres after 7 days under greenhouse condition. The class given is functional.
Assay [3] concerns Pyricularia oryzae. In words: Fungicidal activity against Magnaporthe oryzae assessed as inhibition of mycelial growth after 24 to 48 hr by agar dilution method. It counts as functional, organism-based. The procedure, abridged:
(§1)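 Agar dilution on potato dextrose agar. Test compounds were serially diluted in DMSO containing 10% Tween 20, and 0.1 mL of each dilution went into a petri dish with 10 mL of agar medium, which was then solidified. IC50 was taken as the concentration giving 50% inhibition.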

Assay [4] deals with Rhizoctonia solani. In words: Fungicidal activity against Rhizoctonia solani assessed as inhibition of mycelial growth after 24 to 48 hr by agar dilution method. The class given is functional, organism-based. The procedure, abridged:
as §1

Consider `C[Si](C)(C)C[C@@](O)(Cn1cncn1)c1ccc(F)cc1`, for which the Activity in the assay on Pyricularia oryzae [1] and in the assay with Rhizoctonia solani [2] was above 100 g throughout. The values for the IC50 in the assay with Pyricularia oryzae [3] and with Rhizoctonia solani [4] were 33.5 ppm and 0.54 ppm, respectively.
Turning to `C[Si](C)(C)C[C@](O)(Cn1cncn1)c1ccc(F)cc1`, the Activity is given as 100 g in the assay with Pyricularia oryzae [1] and 25 g in the assay with Rhizoctonia solani [2]. The IC50 in the assay with Pyricularia oryzae [3] is on record as 0.95 ppm; in the assay with Rhizoctonia solani [4], 0.016 ppm.
For `C[Si](C)(C)CC(O)(Cn1cncn1)c1ccc(F)cc1` (racemic) [SIMECONAZOLE] the same measures were 100 g, 25 g, 1.25 ppm and 0.042 ppm.
